Screening data: PubChem BioAssay, several laboratories
An excerpt weighted towards active compounds, which were near 1.8% of everything screened.
rRNA inh HTS – reduced GFP signal of wild-type E. coli, primary screen, bacterial rRNA inhibitor project, GFP/RFP fluorescence, OD600, single point | E. coli WT GFP vs humanized-ribosome RFP mutants, 24 h; stronger effect = lower value; DMSO median 0, no signal -100 | GFP signal change (wild-type ribosome), % (concentration not given with the values) | 350,000 tested, 1.6% active | AID 720706, 2013;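 active = significant combined selectivity score with lowered wild-type GFP, culture density cut under 30%, mutant RFP and density less affected; inactive = any of these conditions unmet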
MT1-MMP act inh – blockers of MT1-MMP proenzyme processing, primary screen, HT1080 RFP-PRO-GFP cells, GFP/RFP fluorescence | GFP/RFP ratio change, % at 20 µM | 360,000 tested, 0.061% active | GFP/RFP ratio fluorescence, overnight; percent of plate control window, DMSO zero;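 active = GFP/RFP ratio change of at least 30% with cell ATP level not reduced by more than half and red fluorescence within 50% of control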
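Read-out: GFP/RFP fluorescence ratio; Test system: RFP-PRO-GFP reporter HT1080 cells; Compound dosing: single-point 20 µM compound, 1% DMSO; Times: overnight compound exposure at 37 °C.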
DAGLB inh – DAGLB lipase inhibitors, primary screen, biochemical, fluorescence, HTS. HEK293T DAGLB membrane lysate, EnzChek fluorogenic substrate. inhibition, % at 5.17 µM. 340,000 tested, 0.059% active; in the data active = inhibition above about 34%
Target sequence (Q8NCG7 whole entry, looked up): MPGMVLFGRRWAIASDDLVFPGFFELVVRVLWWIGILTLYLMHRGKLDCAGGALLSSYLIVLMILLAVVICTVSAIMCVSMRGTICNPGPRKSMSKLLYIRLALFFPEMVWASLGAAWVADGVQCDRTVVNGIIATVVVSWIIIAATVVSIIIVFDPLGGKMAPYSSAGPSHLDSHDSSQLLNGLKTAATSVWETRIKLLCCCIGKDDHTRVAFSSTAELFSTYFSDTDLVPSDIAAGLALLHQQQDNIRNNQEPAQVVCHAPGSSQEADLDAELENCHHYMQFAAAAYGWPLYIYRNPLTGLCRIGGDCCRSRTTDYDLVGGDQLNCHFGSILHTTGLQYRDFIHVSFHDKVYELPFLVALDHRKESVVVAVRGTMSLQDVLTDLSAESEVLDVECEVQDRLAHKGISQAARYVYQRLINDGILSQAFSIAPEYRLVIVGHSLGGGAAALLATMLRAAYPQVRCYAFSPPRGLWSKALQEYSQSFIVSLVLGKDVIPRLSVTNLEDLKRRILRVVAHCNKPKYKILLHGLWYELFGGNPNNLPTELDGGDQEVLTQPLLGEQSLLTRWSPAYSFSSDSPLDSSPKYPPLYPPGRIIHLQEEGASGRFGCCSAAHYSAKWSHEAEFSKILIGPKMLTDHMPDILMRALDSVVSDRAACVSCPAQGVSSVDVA
Cneo AK release – Cryptococcus neoformans cell lysis inducers, primary screen, AK release luminescence, single concentration; C. neoformans lysis, adenylate kinase release luminescence, 4 h; normalised: neutral wells 0, clomiphene wells 100; 360,000 tested, 0.2% active; lysis activity, % at 15 µM; AID 651654, 2012;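 active = mean lysis activity across replicates of at least 80%, whatever share of replicates individually reach that level; inactive = mean lysis activity below 80%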
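Material: C. neoformans cells | Amount: Yeast cell density of 5 × 10^6 cells/mL | Medium: Fresh YPD growth medium | Dosing: Single dose | Times: Static 4 h at 37 °C with compound, 1 h detection | Detection: AK luminescence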
SKN-1 inh – suppressors of acrylamide-induced Pgst-4::GFP reporter in worms, primary screen, SKN-1 inhibitor project, whole organism, uHTS, GFP/RFP fluorescence ratio, strain VP596 | C. elegans VP596 Pgst-4::GFP/RFP ratio, 24 h | inhibition, % at 21.8 µM | 360,000 tested, 0.49% active | AID 624304, 2012;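 active = interference check ratio from 0.5 to 1.5 plus GFP to RFP signal ratio inhibition reaching or exceeding a fixed threshold, cut at about 30% in these data, passing the limit was not always enough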
hiPSC survival – enhancers of single-cell hiPSC survival, primary screen, ATPlite luminescence | survival enhancement, % at 20 µM | 100% = ROCK inhibitor wells, 0% = DMSO | 360,000 tested, 0.044% active | AID 602274, 2012; in the data active = survival enhancement above about 18%;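 also: cells exposed to compounds for 16 hours before the ATP read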
A number is an active result; – = inactive; · = no result given.

SMILES	rRNA inh HTS	MT1-MMP act inh	DAGLB inh	Cneo AK release	SKN-1 inh	hiPSC survival
O=S(=O)(c1ccccc1)N1C[C@@H]2[C@H](c3ccccc31)[C@H](CO)N2Cc1ccccc1	-25.4	·	·	–	·	·
O=C(CSc1nc2ccccc2[nH]1)Nc1cccc(S(=O)(=O)N2CCOCC2)c1	-36	–	–	–	–	–
O=C(O)c1cc2ccccc2c(N=Nc2cccnc2)c1O	·	–	–	–	39	–
CC(C)NC(=O)Nc1cccc2c1O[C@@H](CN(C)C(=O)Nc1ccccc1)[C@@H](C)CN([C@@H](C)CO)C2=O	–	·	·	103	·	·
CC(C)=C(c1ccc(Cl)cc1)c1c(N)ncnc1N	-21	–	–	–	–	–
COCC(=O)N(C)C[C@H]1Oc2ncc(-c3ccc(C#N)cc3)cc2C(=O)N([C@H](C)CO)C[C@@H]1C	–	·	·	·	·	·
Cc1ccc(OCCOCCn2cnc3ccccc3c2=O)c([N+](=O)[O-])c1	–	–	–	–	–	–
Cc1cc(N2CCOCC2)nc2ccc(NC(=O)C3CCC(C)CC3)cc12 (stereo not drawn)	·	–	–	–	35.2	–
CCCNC(=O)C[C@@H]1CC[C@H]2[C@@H](COC[C@H](O)CN2Cc2ccccc2F)O1	–	·	·	97	·	·
O=C(Nc1cccc(S(=O)(=O)Nc2ccc(Cl)cc2)c1)c1ccc(Cl)nc1	–	–	–	·	–	–
C[C@@H]1CCCCO[C@@H](CN(C)Cc2ccc(C(=O)O)cc2)[C@H](C)CN([C@@H](C)CO)C(=O)c2cc(NC(=O)c3ccncc3)ccc2O1	–	·	·	–	·	·
Cc1ccc(NC(=O)/C=C/c2ccc3c(c2)OCO3)cc1S(=O)(=O)N1CCOCC1	-20	–	–	–	–	–
CNC(=S)N1CCN(c2nc(-c3ccc(Cl)cc3)cs2)CC1	-25.5	–	–	–	–	–
O=C(Nc1ccc2c(c1)[C@@H]1C[C@@H](CC(=O)N3CCc4ccccc4C3)O[C@H](CO)[C@@H]1O2)NC1CCCC1	–	·	·	–	·	·
Cc1c(O)ccc(/C(Cc2ccc3ccccc3n2)=N\N)c1O	-25	–	–	·	–	–
O=C(O)C(Cc1ccc(O)c([N+](=O)[O-])c1)N1C(=O)c2ccccc2C1=O (stereo not drawn)	–	–	–	–	–	–
COc1ccc(CN(C)C[C@@H]2Oc3ccc(NC(=O)Nc4ccc(C(F)(F)F)cc4)cc3C(=O)N([C@H](C)CO)C[C@@H]2C)cc1	–	·	·	–	·	·
O=C(C[C@H]1C[C@@H]2c3cc(NC(=O)c4cccnc4)ccc3O[C@@H]2[C@@H](CO)O1)NCCc1ccccc1	–	·	·	80.8	·	·
Cc1nonc1OCCNc1ccc([N+](=O)[O-])cc1[N+](=O)[O-]	·	–	–	·	–	–
CC(C)C#Cc1cnc2c(c1)C(=O)N([C@H](C)CO)C[C@H](C)[C@H](CN(C)C(=O)Nc1ccccc1F)O2	–	·	·	–	·	·
COc1cccc(NC(=O)C(C)OC(=O)c2n[nH]c3ccccc23)c1 (stereo not drawn)	-27	–	–	–	–	–
C[C@@H]1CCCCO[C@@H](CN(C)S(=O)(=O)c2cccs2)[C@@H](C)CN([C@H](C)CO)C(=O)c2cc(NC(=O)Nc3cccc4ccccc34)ccc2O1	–	·	·	–	·	·
CCCC(=O)N1CCC2(CC1)CN(S(C)(=O)=O)[C@H](CO)c1c2c2ccc(OC)cc2n1C	–	·	·	·	·	·
CCC(=O)N1C[C@H](C)[C@@H](OC)CN(C)C(=O)c2cc(NC(=O)c3ccc(F)cc3)ccc2OC[C@H]1C	–	·	·	–	·	·
CCn1c(CSc2nnc(-c3ccncc3)n2C)nc2cc(C(=O)O)ccc21	–	–	–	–	41	–
SMILES	rRNA inh HTS	MT1-MMP act inh	DAGLB inh	Cneo AK release	SKN-1 inh	hiPSC survival
CN(CC(=O)Nc1cccc(Cl)c1)S(=O)(=O)c1ccc2[nH]c(=O)oc2c1	-25	–	–	–	–	–
COc1ccccc1Sc1nc(-c2ccccn2)ncc1OC	–	–	–	·	–	23
CS/C(=N\S(=O)(=O)c1cccs1)Nc1cccc(Cl)c1C	-44	–	–	–	–	–
CCC(=O)N1CCC2(CC1)CN(CC1CCCCC1)[C@@H](CO)c1c2c2ccc(OC)cc2n1C	–	·	·	·	·	·
Cc1ccc(S(=O)(=O)N2CCN(CC(=O)Nc3ccc4c(c3)CCC4)CC2)cc1C	·	–	–	–	–	–
O=C(NC(=S)NCc1ccccc1)c1ccccc1F	–	–	–	–	–	–
N/C(=N\OC(=O)Cc1ccc(Cl)cc1)c1ccncc1	-21.5	–	–	·	–	–
Cc1c(C(=O)O)oc2ccc(S(=O)(=O)NC3CCCCCCC3)cc12	-29	–	–	–	–	–
C#CC(=O)N(c1ccc(OC)c(OC)c1)C(C(=O)NC1CCCC1)c1cccs1 (stereo not drawn)	-28	–	–	–	–	–
C[C@H](CO)N1C[C@H](C)[C@@H](CN(C)Cc2ccc3c(c2)OCO3)OCc2cn(nn2)CCCC1=O	–	·	·	–	·	·
COc1ccc(CCN2C(=O)c3ccccc3C2c2nnnn2Cc2ccccc2)cc1OC (stereo not drawn)	-21	–	·	·	–	–
C[C@@H]1CCCCO[C@H](CN(C)C(=O)c2ccncc2)[C@@H](C)CN([C@H](C)CO)C(=O)c2cc(NC(=O)CCC(F)(F)F)ccc2O1	–	·	·	–	·	·
COCC#Cc1cnc2c(c1)C(=O)N([C@@H](C)CO)C[C@H](C)[C@@H](CN(C)C(=O)c1cccnc1)O2	–	·	·	–	·	·
COc1ccccc1CNc1ccc([N+](=O)[O-])cc1C	–	–	·	·	–	–
COc1ccc(C2=Nc3ccccc3NC(=O)C2N(Cc2ccccc2)C(=O)C2=NNC(=O)CC2)cc1 (stereo not drawn)	-23	–	·	–	–	–
O=C(CC1CC1)N1[C@@H]2CN(S(=O)(=O)c3ccccc3)c3ccccc3[C@@H]2[C@@H]1CO	–	·	·	106.3	·	·
